The values below come from ChEMBL document CHEMBL1154198, “Chemical genetics of Plasmodium falciparum” (Nature, 2010).

One data set deals with Toxoplasma gondii. The data set is described as follows: ST_JUDE: Growth inhibition of to Toxoplasma gondii, in human U-2OS cells, as measured by luciferase. The data set is classed as functional, organism-based. The settings on record: RH, U2OS. Summed up:
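T. gondii parasites engineered to express luciferase; drug sensitivity read by luminescence.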

Data set [1] in a line: ST_JUDE: Cytotoxicity using luciferase to measure ATP as an indicator of the viability of human foreskin fibroblast cells (BJ). It is filed as toxicity, cell-based.
Data set [2] is described as follows: ST_JUDE: Cytotoxicity using luciferase to measure ATP as an indicator of the viability of human Burkitt''s lymphoma lymphoblast cells (Raji). The data set is classed as toxicity, cell-based.
A further data set has as its system Leishmania major. Put plainly: ST_JUDE: Cytotoxicity using Alamar Blue to measure viability of Leishmania major. The data set is classed as functional, organism-based. The method in brief:
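L. major promastigotes; drug susceptibility read with Alamar Blue.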

Data set [3] can be described thus: ST_JUDE: Cytotoxicity using luciferase to measure ATP as an indicator of the viability of human epithelial embryonic kidney cells (HEK293). The data set is classed as toxicity, cell-based.
In another data set the test system is Trypanosoma brucei. Put plainly: ST_JUDE: Cytotoxicity using luciferase to measure ATP as an indicator of the viability of Trypanosoma brucei. The data set is classed as functional, organism-based.
Data set [4] can be described thus: ST_JUDE: Cytotoxicity using luciferase to measure ATP as an indicator of the viability of human epithelial hepatocellular carcinoma cells (HepG2). The data set is classed as toxicity, cell-based.
Data set [5] concerns Plasmodium falciparum. The data set is described as follows: ST_JUDE: Plasmodium falciparum 3D7 EC50 (uM) as measured by SYBR green dye. It is filed as functional, organism-based.
The subject of data set [6] is Plasmodium falciparum. The data set is described as follows: ST_JUDE: Plasmodium falciparum K1 EC50 (uM) as measured by SYBR green dye. It is filed as functional, organism-based.

Some results are limits rather than exact numbers.

Consider `CC(C)CN1C(=O)c2ccccc2C(C(=O)Nc2cccc(C(F)(F)F)c2)C1c1cccs1` (centres undefined), for which the half-maximal effective concentration (EC50) in the data set with Toxoplasma gondii is greater than 25.9 µM; in [1] it was greater than 47.2 µM; in [2] it was greater than 47.2 µM; in the data set with Leishmania major, greater than 20.2 µM; in [3] it was greater than 47.2 µM; in the data set with Trypanosoma brucei, 3.3 µM. The same compound had an EC50 in data set [4] of 37.7 µM.

Consider `COc1cccc(NC(=O)C2c3ccccc3C(=O)N(CC(C)C)C2c2cccs2)c1` (centres undefined), for which the EC50 with Toxoplasma gondii was greater than 22.3 µM; in data set [1], greater than 40.8 µM; in data set [2], greater than 40.8 µM; in the data set on Leishmania major it was greater than 17.5 µM; in data set [3], greater than 40.8 µM; in the data set on Plasmodium falciparum [5], 0.175 µM. For the same compound, the EC50 is 7.54 µM in the data set with Trypanosoma brucei and greater than 40.8 µM in data set [4].

For the compound `CCCCCCc1cc(O)c2c(C)cc(=O)oc2c1`, the EC50 was greater than 15 µM in the data set with Plasmodium falciparum [5] and 4.15 µM with Plasmodium falciparum [6].

For `CCCCN(C)Cc1c(O)ccc2c(=O)c(Oc3ccccc3OCC)c(C(F)(F)F)oc12`, the 50% effective concentration (EC50) in the data set with Plasmodium falciparum [5] was found to be 2 µM; with Plasmodium falciparum [6] it was 1.47 µM.

For `Oc1ccc(Nc2nc(NCc3ccccc3)c3ccccc3n2)cc1`, the EC50 in the data set with Plasmodium falciparum [5] was 0.203 µM; in the data set with Plasmodium falciparum [6], greater than 15 µM.

As for `O=C(Nc1c2c(nn1-c1ccc([N+](=O)[O-])cc1)CSC2)c1ccc(C(=O)c2ccccc2)cc1`, the EC50 in the data set on Plasmodium falciparum [5] was greater than 15 µM; in the data set with Plasmodium falciparum [6], 4.08 µM.

Take `CCOC(=O)c1sc(N2C(=O)C(O)=C(C(=O)c3ccc(Cl)cc3)C2c2ccccc2)nc1C` (centres undefined): the EC50 in the data set on Plasmodium falciparum [5] and in the data set with Plasmodium falciparum [6] was greater than 15 µM in each case.

As to `COC(=O)C1C(O)=C2C(=Nc3ccccc3NC2c2ccccc2OC(C)C)CC1C` (centres undefined), the EC50 in the data set on Plasmodium falciparum [5] and with Plasmodium falciparum [6] was greater than 15 µM throughout.

Turning to `Oc1c(C(Nc2ccccn2)c2ccccc2Br)cc(Cl)c2cccnc12` (centres undefined), the results for the EC50 with Plasmodium falciparum [5] and in the data set on Plasmodium falciparum [6] were 2.13 µM and greater than 15 µM, respectively.

For the compound `CN(C)CCNC(=O)c1ccc2c(c1)sc1nc(-c3ccc(F)cc3)cn12`, the EC50 in the data set on Plasmodium falciparum [5] stood at 3.19 µM; in the data set with Plasmodium falciparum [6], 3.54 µM.

In the case of `CN1CCN(c2ccc(-c3cccc(NC(=O)c4cccc(F)c4)c3)nn2)CC1`, the EC50 with Plasmodium falciparum [5] and in the data set with Plasmodium falciparum [6] was greater than 15 µM throughout.

Take `Cc1cccc(NC(c2cccc(Cl)c2)c2ccc3cccnc3c2O)n1` (centres undefined): the EC50 with Plasmodium falciparum [5] came to 3.47 µM; in the data set on Plasmodium falciparum [6], 3.34 µM.

Regarding `CO/C(O)=C1\C(C)=NC2=C(C(=O)CC(c3ccccc3OC)C2)C1c1ccc([N+](=O)[O-])cc1` (centres undefined), the EC50 in the data set with Plasmodium falciparum [5] was 3.83 µM; with Plasmodium falciparum [6] it was greater than 15 µM.

Take `CCCO/C(O)=C1\C(C)=NC2=C(C(=O)CC(c3ccccc3OC)C2)C1c1ccc(OC)c(OC)c1` (centres undefined): the results for the EC50 with Plasmodium falciparum [5] and in the data set with Plasmodium falciparum [6] were 3.85 µM and 3.8 µM, respectively.

For the compound `CCC(C)c1ccccc1OCC(O)CNC1CCCC1` (centres undefined), the EC50 is 1.73 µM in the data set on Plasmodium falciparum [5] and 0.959 µM in the data set with Plasmodium falciparum [6].

Consider `Cc1cccc(OCC(=O)Nc2cccc(-c3nnc(-c4ccccc4)o3)c2)c1`, for which the EC50 in the data set on Plasmodium falciparum [5] and in the data set on Plasmodium falciparum [6] was greater than 15 µM in each case.

Consider `Cc1cccc(C2CC(=O)NC3=C2C(=O)CC(c2ccccc2Cl)C3)c1` (centres undefined), for which the values for the EC50 in the data set with Plasmodium falciparum [5] and with Plasmodium falciparum [6] were greater than 15 µM and 4.42 µM, respectively.

Regarding `CN(C)S(=O)(=O)c1ccc(C(=O)NNc2nc3ccc(Cl)cc3s2)cc1`, the values for the EC50 with Plasmodium falciparum [5] and with Plasmodium falciparum [6] were 4.68 µM and 4.5 µM, respectively.

Regarding `OC(CN1CCN(Cc2ccccc2)CC1)Cn1c2ccccc2c2ccccc21` (centres undefined), the figures for the EC50 in the data set on Plasmodium falciparum [5] and in the data set on Plasmodium falciparum [6] were 2.64 µM and 1.15 µM, respectively.

`CCC(C)c1ccc(NC(=O)c2cc(Br)ccc2OC)c(O)c1` (centres undefined): the EC50 with Plasmodium falciparum [5] is 6.05 µM; in the data set with Plasmodium falciparum [6], 2.11 µM.

Turning to `CCCC(=O)C1=C(c2cccc(OC)c2)N(C(=O)CCC)n2cnnc2S1`, the EC50 in the data set on Plasmodium falciparum [5] and in the data set with Plasmodium falciparum [6] was greater than 15 µM each time.

Consider `Cc1ccccc1NC(=O)C1c2ccccc2C(=O)N(C2CCCC2)C1c1cccs1` (centres undefined), for which the figures for the EC50 in the data set with Plasmodium falciparum [5] and with Plasmodium falciparum [6] were 2.82 µM and 4.34 µM, respectively.

As to `CCN(CC)CCNC(=O)c1ccc2c(c1)sc1nc(-c3ccccc3)cn12`, the EC50 is 1.03 µM with Plasmodium falciparum [5] and 1.5 µM in the data set with Plasmodium falciparum [6].

In the case of `CCN(CC)c1cc(C)c2cc(NC(=O)c3ccc(F)cc3)ccc2n1`, the half-maximal effective concentration (EC50) in the data set on Plasmodium falciparum [5] and with Plasmodium falciparum [6] was greater than 15 µM throughout.

As to `CCOC(=O)c1oc2ccccc2c1NC(=O)c1ccc(C)c([N+](=O)[O-])c1`, the EC50 in the data set with Plasmodium falciparum [5] and in the data set with Plasmodium falciparum [6] was greater than 15 µM throughout.

For the compound `O=C(CCNc1ccc(Oc2ccccc2)cc1)c1ccco1`, the EC50 in the data set with Plasmodium falciparum [5] and in the data set on Plasmodium falciparum [6] was greater than 15 µM throughout.

As for `CC(C)c1ccc(CN(Cc2ccco2)C(=O)COc2ccccc2Cl)cc1`, the concentration giving a half-maximal response (EC50) in the data set with Plasmodium falciparum [5] was 7.43 µM; in the data set with Plasmodium falciparum [6], greater than 15 µM.

Consider `COc1cccc(C(=O)NCc2nnc(S)n2-c2ccc(Cl)c(Cl)c2)c1`, for which the EC50 was determined as 0.0928 µM in the data set with Plasmodium falciparum [5] and 0.0463 µM with Plasmodium falciparum [6].

`CCOc1cccc(CN2CCCC(C(=O)c3cccc(C(F)(F)F)c3)C2)c1O` (centres undefined): the results for the EC50 with Plasmodium falciparum [5] and in the data set on Plasmodium falciparum [6] were 3.34 µM and 1.09 µM, respectively.

With `CC(=O)c1ccc(Oc2c(F)c(F)nc(F)c2F)cc1`, the EC50 with Plasmodium falciparum [5] and in the data set with Plasmodium falciparum [6] was greater than 15 µM in each case.

Turning to `CCCCC(O)(c1ccc(CC)cc1)C(CN1CCOCC1)c1ccccc1` (centres undefined), the EC50 came out at 3.9 µM in the data set on Plasmodium falciparum [5] and 3.44 µM with Plasmodium falciparum [6].

For the compound `Oc1cccc(/C=C/c2ccc3cccc(O)c3n2)c1`, the EC50 was greater than 15 µM in the data set on Plasmodium falciparum [5] and 5.88 µM with Plasmodium falciparum [6].

With `CCCSc1nc2sc3c(c2c(=O)n1-c1ccc(C)cc1)CCN(Cc1ccccc1)C3`, the half-maximal effective concentration (EC50) in the data set with Plasmodium falciparum [5] is 1.31 µM; in the data set with Plasmodium falciparum [6], 1.61 µM.

Consider `CCc1c(C)c2cc3c(c(C)c2oc1=O)OCN(CCc1ccc(OC)cc1)C3`, for which the results for the EC50 with Plasmodium falciparum [5] and in the data set on Plasmodium falciparum [6] were greater than 15 µM and 0.514 µM, respectively.

As for `CCCCc1ccc(Nc2cc(C)nc(-n3nc(C)cc3C)n2)cc1`, the EC50 was greater than 15 µM with Plasmodium falciparum [5] and 4.64 µM in the data set with Plasmodium falciparum [6].

Regarding `CC1(C)CC(=O)C2=C(C1)OC(N)=C(C#N)C2c1ccc(F)cc1F` (centres undefined), the EC50 with Plasmodium falciparum [5] and in the data set on Plasmodium falciparum [6] was greater than 15 µM each time.

As for `COc1cc(Cl)c(C)cc1NC(=O)C1c2ccccc2C(=O)N(CC(C)C)C1c1cccs1` (centres undefined), the EC50 in the data set on Plasmodium falciparum [5] was determined as 0.166 µM; with Plasmodium falciparum [6], 0.226 µM.

For `COc1cccc(OCC(=O)NCc2ccccc2)c1`, the EC50 in the data set on Plasmodium falciparum [5] and in the data set on Plasmodium falciparum [6] was greater than 15 µM in each case.

With `CCCCn1c(N)c(C#N)c2nc3ccccc3nc21`, the results for the EC50 with Plasmodium falciparum [5] and in the data set with Plasmodium falciparum [6] were 1.52 µM and 6.01 µM, respectively.

Take `Cc1cccn2c(=O)nc(SCc3cccc(F)c3)nc12`: the EC50 in the data set on Plasmodium falciparum [5] was greater than 15 µM; in the data set with Plasmodium falciparum [6], 10.1 µM.

`O=C1c2ccc3c4c(ccc(c24)C(=O)N1CCO)C(=O)N(CCO)C3=O`: the values for the EC50 with Plasmodium falciparum [5] and with Plasmodium falciparum [6] were greater than 15 µM and 2.7 µM, respectively.

Consider `COc1ccc(CC(=O)N2CC(=O)Nc3ccc(Cl)cc3C2c2ccc(F)cc2)cc1` (centres undefined), for which the EC50 in the data set on Plasmodium falciparum [5] and in the data set on Plasmodium falciparum [6] was greater than 15 µM in each case.

Take `CCCCC(=O)NC(c1cccs1)c1cc(Cl)c2cccnc2c1O` (centres undefined): the concentration giving a half-maximal response (EC50) in the data set on Plasmodium falciparum [5] and with Plasmodium falciparum [6] was greater than 15 µM throughout.

Regarding `COc1ccc(N2C(=O)/C(=C/Nc3ccccc3OC)c3ccccc3C2=O)cc1`, the EC50 with Plasmodium falciparum [5] and in the data set on Plasmodium falciparum [6] was greater than 15 µM in each case.
